Assay results collected from several papers.
Protocols differ between the studies behind these lines.
Target: Proto-oncogene tyrosine-protein kinase ROS (ROS1, Homo sapiens, UniProt P08922)

SMILES	effect on	mode	technique	tested at	quantity	result
CCN(CC)CCNC(=O)c1c(C)[nH]c(/C=C2\C(=O)Nc3ccc(F)cc32)c1C	enzyme activity	inhibitor	–	0.3 µM	inhibition	4%
COc1cc(Cl)c(C(=O)N[C@@H](CN[C@H]2CC[C@@H](N)CC2)Cc2ccc(C#N)cc2)cc1-c1ccc(CN[C@H](C)c2ccc(C)cc2)o1	enzyme activity	inhibitor	–	1 µM	remaining activity	137%
CCOCCn1cc(C(=O)Nc2ccc(-n3nc(-c4cccnc4)cc3C(F)(F)F)cn2)ccc1=O	cell-free assay	–	competition with immobilised ligand	1 µM	remaining binding	100%
CC/C(=N\NC(=O)NCc1cccc(O)c1)c1ccc(O)c(C)c1O	enzyme activity	inhibitor	–	0.1 µM	inhibition	2.5%
COc1cc2c(N3CCN(C(=O)Nc4ccc(OC(C)C)cc4)CC3)ncnc2cc1OCCCN1CCCCC1	cell-free assay	–	–	0.5 µM	remaining signal	90.1%
CNCc1ccc(-c2cc(-c3nc(-c4ccc(S(=O)(=O)C(C)C)cc4)cnc3N)on2)cc1	enzyme activity	inhibitor	–	2 µM	inhibition	4%
COc1cc2c(Nc3ccc(Br)cc3F)ncnc2cc1OCC1CCN(C)CC1	cell-free assay	–	–	0.5 µM	remaining signal	76.5%
CCCS(=O)(=O)Nc1ccc(F)c(C(=O)c2c[nH]c3ncc(-c4ccc(Cl)cc4)cc23)c1F	enzyme activity	inhibitor	–	1 µM	inhibition	< 10%
CC(C)(O)[C@H]1CC[C@H](Nc2ccc3ncc(-c4cccc(C(F)(F)F)c4)n3n2)CC1	enzyme activity	inhibitor	–	1 µM	remaining activity	25.1%
COc1cc2ncnc(Nc3ccc(Oc4ccccc4)cc3C)c2cc1OC	enzyme activity	inhibitor	–	1 µM	inhibition	4%
CC(C)(C)c1nc(-c2cccc(NS(=O)(=O)c3c(F)cccc3F)c2F)c(-c2ccnc(N)n2)s1	enzyme activity	inhibitor	radiometric	1 µM	remaining activity	96%
CCC(=O)N[C@@H]1CC[C@H](C(=O)N(C)c2ccc(-c3nc4ccccc4o3)cc2)C1	cell-free assay	–	competition with immobilised ligand	1 µM	remaining binding	100%
Cc1sc(C(=O)NC2COC2)cc1-n1cc(NC(=O)Nc2c(F)cccc2Cl)cn1	enzyme activity	inhibitor	–	10 µM	remaining activity	102%
O=C1Nc2ccc(Cl)cc2C1=Cc1cc(Cl)c(O)c(Cl)c1	cell-free assay	–	–	0.5 µM	remaining signal	89.7%
Nc1ncnc2occ(-c3ccc(NC(=O)Nc4cc(C(F)(F)F)ccc4F)cc3)c12	cell-free assay	–	–	20 µM	remaining signal	4.9%
O=C(N[C@H]1CCCCC/C=C\C2C[C@@]2(C(=O)O)NC(=O)[C@@H]2C[C@@H](Oc3ccncc3)CN2C1=O)OC1CCCC1 (stereo partly drawn)	cell-free assay	–	competition with immobilised ligand	1 µM	remaining binding	92%
Cc1ccc(NC(=O)c2ccc(C)c(C(F)(F)F)c2)cc1C#Cc1nn(C2CCC(O)CC2)c2ncnc(N)c12 (stereo not drawn)	cell-free assay	–	–	10 µM	remaining signal	82%
CNC(=O)Nc1ccc2c(c1)[C@@]1(CC2)OC(=O)N(CC(=O)N(Cc2ccc(F)cc2)[C@@H](C)C(F)(F)F)C1=O	cell-free assay	–	competition with immobilised ligand	1 µM	remaining binding	87%
CCOc1cc(-c2nncn2C)ccc1Nc1ncc2cc(C)nc(NCC(C)(C)C)c2n1	enzyme activity	inhibitor	FRET	1 µM	inhibition	31%
O=C1NC(c2ccccn2)Sc2ccccc21 (stereo not drawn)	cell-free assay	–	competition with immobilised ligand	1 µM	remaining binding	95%
Cc1ccc(Nc2nccc(N(C)c3ccc4c(C)n(C)nc4c3)n2)cc1S(N)(=O)=O	enzyme activity	inhibitor	–	0.3 µM	inhibition	3%
CC(=O)N1CCC(c2ccc(C(=O)NC3=NCCN3)cc2C(F)(F)F)CC1	cell-free assay	–	competition with immobilised ligand	1 µM	remaining binding	99%
O=C1NC(=O)c2cc(Nc3ccc(F)cc3)c(Nc3ccc(F)cc3)cc21	cell-free assay	–	–	0.5 µM	remaining signal	92%
CC1=C(C#N)C(c2ccc3c(c2)c(NC(=O)c2ccccc2C)nn3C)C(C#N)=C(C)N1	cell-free assay	–	competition with immobilised ligand	1 µM	remaining binding	100%
CN1CC(Oc2cnc(C#N)cc2-c2ccn3nc(NC(=O)C4CC4)cc3c2)C1	enzyme activity	inhibitor	–	1 µM	inhibition	8%
CCCOc1ccc([C@@H]2[C@@H](C(=O)O)[C@H](c3ccc4c(c3)OCO4)CN2CC(=O)Nc2c(CC)cccc2CC)cc1	cell-free assay	–	competition with immobilised ligand	1 µM	remaining binding	90%
COc1cc2nccc(Oc3ccc(NC(=O)c4c5n(n(-c6ccc(F)cc6)c4=O)CCCC5)cc3)c2cc1OC	enzyme activity	inhibitor	–	0.1 µM	inhibition	26%
